Screens from PubChem BioAssay.
In the library only some 2.2% were active in any assay of this set; here they are far more common.
Ba/F3 V617F tox: reduce viability of Ba/F3 cells dependent on JAK2V617F | Ba/F3 EpoR-JAK2V617F viability, ATP luminescence | inhibition, % at 5.6 µM | actives 1.1% (n = 220,000) | AID 1446;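 active = inhibition above the campaign mean plus 3 SD over all tested compounds, cut at about 24% in these data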;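 also: cytokine-independent growth of Ba/F3 cells driven by EpoR plus mutant JAK2; 0% = DMSO-treated cells and 100% = JAK inhibitor I control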
BaF3 parental: parental Ba/F3 viability inhibition as JAK2V617F counter-screen | actives 1.1% (n = 220,000) | AID 1486 | CellTiter-Glo ATP luminescence | inhibition, % at 5.6 µM;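 active = inhibition above a per-campaign cutoff, the mean inhibition of all tested compounds plus 3 SD, cut at about 27% in these data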;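 also: 0% = DMSO wells and 100% = JAK Inhibitor I control wells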
APP transl inh: APP translation inhibition | SH-SY5Y APP 5'UTR-luciferase reporter, luminescence | inhibition, % at 2 µM | actives 0.82% (n = 190,000) | AID 1285;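 active = inhibition above a set limit, derived from the sample mean plus 3 SD, cut at about 45% in these data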
b-catenin transl: beta-catenin nuclear translocation modulation; HeLa beta-catenin nuclear translocation, immunofluorescence imaging; nuclear translocation activity, % at 5 µM; actives 0.3% (n = 190,000); AID 1665;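 active = nuclear translocation activity above 50% at 5 µM, with a well cell count of 50 or more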;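 also: per-cell ratio of nuclear to cytoplasmic median beta-catenin stain intensity; plate controls were DMSO negative control for no effect and GSK-3 inhibitor IX positive control for full effect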
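Test system: human HeLa cells, native beta-catenin. Compound dosing: 5 µM primary single dose, 0.1% DMSO, 0.02–20 µM confirmation series. Incubation: compound exposure 24 h at 37°C. Detection: beta-catenin immunostaining with DAPI counterstain, 20x imaging, 6 fields/well. Read-out basis: Nuclear/cytoplasmic beta-catenin signal ratio, % activation.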
MT stabilizer: microtubule stabilization, imaging screen; actives 0.83% (n = 200,000); HeLa tubulin immunostaining HCS, 24 h; share of cells brighter than vehicle mean+2SD; % tubulin-high responders, % at 10 µM; AID 2205;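 active = plate Z-score above 3 for both tubulin-high and condensed-nucleus cell shares, with cell loss under 80%, at 10 µM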;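 also: anti alpha tubulin signal scored within the nucleus-defined area of each cell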
IEC-6 tox: counter-screen for KLF5 inhibitors: cytotoxicity in IEC-6 cells. IEC-6 cytotoxicity, luminescence viability. inhibition, % at 5 µM. actives 0.78% (n = 290,000);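 also: 0% = plate median of test compound wells and 100% = cytotoxic reference compound wells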
IEC-6 cytotox cf: confirmation of cytotoxic compounds in rat IEC-6 intestinal epithelial cells; shares compounds with IEC-6 tox; inhibition, % at 5 µM; actives 63% (n = 1,900); IEC-6 rat intestinal epithelial viability, luminescence; AID 1907;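 also: 0% = vehicle and 100% = reference cytotoxic drug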
The depositor's hits bear a star. Rule as the data show it, unless noted: active = inhibition above about 22%; inactive = the rest.

For COc1ccc(-c2c(-c3cc(OC)c(OC)c(OC)c3)noc2C)cn1 the results were IEC-6 tox 80* and IEC-6 cytotox cf 54*.
`Cc1ccccc1-c1ocnc1C(=O)Nc1ccccc1NC(=O)c1ccccn1` gave IEC-6 tox 23* and IEC-6 cytotox cf 8.
Screening O=C(NCc1cccnc1)c1ccc(NC(=O)c2ccc([N+](=O)[O-])cc2)cc1 returned IEC-6 tox 87* and IEC-6 cytotox cf 59*.
For COc1ccccc1NC(=O)/C=C\c1ccco1 the results were IEC-6 tox -8.
Screening COc1ccc(NS(=O)(=O)c2ccc3ccccc3c2)c2ncccc12 returned IEC-6 tox 60* and IEC-6 cytotox cf 52*.
Cc1c(C(=O)OCC2CCCO2)[nH]c2c1C(=O)CC(c1ccco1)C2 (centres undefined) was read as Ba/F3 V617F tox 11, BaF3 parental 4, APP transl inh 33, b-catenin transl 89*, MT stabilizer 40*, IEC-6 tox 38* and IEC-6 cytotox cf 47*.
Screening O=C(CSc1cccc[n+]1[O-])c1ccccc1Br returned Ba/F3 V617F tox 7, BaF3 parental 7, APP transl inh -8, b-catenin transl -2, MT stabilizer 5, IEC-6 tox 85* and IEC-6 cytotox cf 7.
c1ccc(-c2cccc(-c3ccccn3)n2)nc1 was read as Ba/F3 V617F tox 94*, BaF3 parental 85*, APP transl inh 86*, b-catenin transl -1, MT stabilizer 8, IEC-6 tox 81* and IEC-6 cytotox cf 83*.
Screening O=C(Nc1ccc(F)cc1)c1nc(S(=O)(=O)Cc2ccccc2)ncc1Cl returned IEC-6 tox 91* and IEC-6 cytotox cf 12.
`COc1cc(-c2noc(C)c2/C=C/c2ccc(N)cc2)cc(OC)c1OC` gave IEC-6 tox 96* and IEC-6 cytotox cf 76*.
Screening CC(C)N(C(=O)c1nn(C)c2c1CSc1ccccc1-2)C1CCCCC1 returned IEC-6 tox 0.
CC(C)NC1=C(Cl)C(=O)c2ccccc2C1=O was read as Ba/F3 V617F tox 4, BaF3 parental 7, APP transl inh -1, MT stabilizer 1, IEC-6 tox 44* and IEC-6 cytotox cf 17.
`CCCCn1c(=O)[nH]c(=O)c2c1nc(-c1ccccc1F)n2Cc1ccccc1OC` gave Ba/F3 V617F tox 0, BaF3 parental 6, APP transl inh -12, b-catenin transl -1, MT stabilizer 2 and IEC-6 tox 4.
`O=C(c1ccccc1)c1c2c(cc3sc4ccccc4[n+]13)-c1cccc3cccc-2c13` gave Ba/F3 V617F tox 86*, BaF3 parental 68*, APP transl inh -36, b-catenin transl 24, MT stabilizer 4, IEC-6 tox 39* and IEC-6 cytotox cf 18.
For O=c1c2oc3ccccc3c2ncn1Cc1ccccc1Cl the results were Ba/F3 V617F tox 2, BaF3 parental 5, APP transl inh 0, b-catenin transl -3, MT stabilizer 1, IEC-6 tox 37* and IEC-6 cytotox cf 26*.
COc1cc2c(cc1OC)CN(C(=O)/C=C/c1cccs1)CC2 was read as Ba/F3 V617F tox 81*, BaF3 parental 63*, b-catenin transl 120*, IEC-6 tox 59* and IEC-6 cytotox cf 52*.
For Oc1ccc(N=Nc2ccccc2C(F)(F)F)c2cccnc12 the results were IEC-6 tox 45* and IEC-6 cytotox cf 14.
For CN(Cc1c(C(=O)N2CCCCCCC2)nc2ccc(Cl)cn12)C1CCOC1 (centres undefined) the results were IEC-6 tox 4.
Screening Cc1ccc(N=Cc2c(C)[nH]n(-c3nc4ccccc4[nH]3)c2=O)cc1 returned Ba/F3 V617F tox 26*, BaF3 parental 39*, APP transl inh -22, b-catenin transl 0, MT stabilizer 2, IEC-6 tox 35* and IEC-6 cytotox cf 53*.
For COc1cc(/C=C2\NC(=S)N(C)C2=O)ccc1OCc1cccc(F)c1 the results were IEC-6 tox -7.
For CC(C)C(=O)N1CCN(c2ccccc2NC(=O)c2ccc([N+](=O)[O-])o2)CC1 the results were IEC-6 tox 26* and IEC-6 cytotox cf 23*.
For S=C(CN1CCCC1=S)NCCc1ccccc1 the results were Ba/F3 V617F tox 0, BaF3 parental -4, b-catenin transl -1 and IEC-6 tox 4.
Screening Cc1ccc2oc(C(=O)NCc3ncc(C)[nH]3)c(C)c2c1 returned IEC-6 tox 34* and IEC-6 cytotox cf 21.
Cc1cccc(C(=O)NC(C(=O)Nc2nc(-c3ccccn3)cs2)C(C)C)c1 (centres undefined) was read as Ba/F3 V617F tox 8, BaF3 parental 5, APP transl inh -7, b-catenin transl 1, MT stabilizer 8, IEC-6 tox 49* and IEC-6 cytotox cf 42*.
CN(C)c1ccc(/C=C(\C#N)C(=O)c2ccccc2)cc1 was read as Ba/F3 V617F tox 0, BaF3 parental 1, b-catenin transl -2 and IEC-6 tox 6.
For CCn1c(NCc2ccccc2NS(=O)(=O)c2ccc(C)cc2)nc2ccccc21 the results were Ba/F3 V617F tox -1, BaF3 parental 9, APP transl inh -8, b-catenin transl -1, MT stabilizer 6 and IEC-6 tox 4.
For Cc1cc(C(=O)CN2C(=O)NC(C)(CC(C)C)C2=O)c(C)n1-c1ccc2c(c1)OCO2 (centres undefined) the results were Ba/F3 V617F tox 2, BaF3 parental 4, APP transl inh -1, b-catenin transl 0, MT stabilizer 3 and IEC-6 tox -8.
For CCCC(=O)NC(c1ccc(C)cc1)c1ccc2cccnc2c1O (centres undefined) the results were IEC-6 tox 55* and IEC-6 cytotox cf 83*.
`COc1cccc(C(=O)c2c(C)c(CCC#N)n3ccccc23)c1OC` gave Ba/F3 V617F tox -1, BaF3 parental 2, APP transl inh -22, b-catenin transl -1, MT stabilizer 5 and IEC-6 tox 4.
Screening C/C(=N\NC(=O)C1CC1)c1ccccc1Br returned IEC-6 tox 1.
`O=C(NC1CCCC1)C(c1cccs1)N(C(=O)c1csnn1)c1ccccc1F` (centres undefined) gave IEC-6 tox -12.
CC(=O)Nc1cccc(NC(=S)Nc2cccc3ccccc23)c1 was read as IEC-6 tox 6.
`CCOc1ccccc1CNS(=O)(=O)c1ccc(-c2cnc(C3CC3)o2)cc1` gave IEC-6 tox 75* and IEC-6 cytotox cf 55*.
O=c1c(Br)c(Br)cnn1-c1ccccc1 was read as Ba/F3 V617F tox 101*, BaF3 parental 50*, APP transl inh 96*, b-catenin transl -1, MT stabilizer 7, IEC-6 tox 102* and IEC-6 cytotox cf 46*.
`CC(=O)NC(c1ccc(Cl)cc1Cl)c1ccc2cccnc2c1O` (centres undefined) gave IEC-6 tox 49* and IEC-6 cytotox cf 73*.
O=c1[nH]c(COc2ccccc2)nc2ccccc12 was read as IEC-6 tox 3.
